Key:
DNA [1] = assay: Oxidative DNA damage; assay type: in vivo, Apc^Min/+ mice; settings: text: colon, Fig. 9B; RVT prior to and simultaneously with BaP; compared to BaP treatment only
[2] = HPLC analysis of BaP organic and aqueous metabolites in plasma, colon and liver; assay type: in vivo, Apc^Min/+ mice; settings: colon, RVT simultaneously or prior to BaP, compared to BaP alone
GST [3] = assay: GST activity in colon and liver; assay type: in vivo, Apc^Min/+ mice; settings: liver; compared to BaP alone
Summary of the method: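 Colon and liver protein from Apc^Min/+ mice was assayed for GST activity with a commercial kit. […] Tissues were collected 60 days after exposure; n = 10 per group.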

BaP-induced colon tumors [4] = settings: orally administered RVT; mice exposed to BaP compared to BaP alone; cited from earlier work
GST mRNA = GST mRNA expression; assay type: in vivo, Apc^Min/+ mice; settings: compared to the no treatment group
CYP1B1 mRNA = CYP1B1 mRNA expression; assay type: in vivo, Apc^Min/+ mice; settings: liver
DNA [5] = assay: BaP-DNA adducts by 32P-postlabeling and TLC in colon and liver; assay type: in vivo, Apc^Min/+ mice
[6] = Pharmacokinetics of BaP and RVT in plasma after oral gavage; assay type: in vivo, Apc^Min/+ mice; settings: for half-life / Clearance (Cl) / Volume of distribution (Vd): plasma; for Clearance (Cl) / Volume of distribution (Vd): oral gavage, BaP 100 μg/kg bw, RVT 45 μg/kg bw, mean ± SE, n = 10
GST [7] = assay: Glutathione-S-transferase protein expression in colon and liver; assay type: in vivo, Apc^Min/+ mice; settings: for GST protein expression: colon, RVT and BaP administered separately, compared to no treatment group; for Glutathione-S-transferase protein expression: liver, in comparison to control mice
Summary of the method: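 Western blot of total colon and liver protein: 10% SDS–PAGE, transfer to PVDF, mouse anti-GST and rabbit anti-GAPDH antibodies, detection with IRDye680 anti-mouse and IRDye800 anti-rabbit secondaries. GST signal was normalized to GAPDH. […] Values are mean ± SE, n = 10.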

BaP-induced colon tumors [8] = assay: BaP-induced colon tumors/adenomas; assay type: in vivo, Apc^Min/+ mice; settings: RVT administration post BaP subchronic exposure; data not shown

Compound	Base pair damage (apurinic/apyrimidinic sites) (DNA [1])	BaP aqueous metabolite levels [2]	BaP organic metabolite concentrations [2]	GST activity (GST [3])	Incidence, size and number of adenomas formed in the colon (BaP-induced colon tumors [4])	GST mRNA expression (GST mRNA; liver, RVT either simultaneously or prior to BaP treatment)	CYP1B1 mRNA expression (CYP1B1 mRNA)	Stable BaP-DNA adduct concentrations (DNA [5])	half-life ([6]; male, ApcMin/+, mouse, po)	Clearance (Cl) [6]	Volume of distribution (Vd) [6]	GST protein expression (GST [7])	Glutathione-S-transferase protein expression (GST [7])	Reversal of BaP-induced carcinogenic effects (tumor count and size) (BaP-induced colon tumors [8])	Decrease in GST mRNA expression (GST mRNA; colon)	Elimination rate (Kd) ([6]; male, ApcMin/+, mouse, in vivo, po)
Oc1ccc(C=Cc2cc(O)cc(O)c2)cc1 [RVT, 3,5,4′-trihydroxystilbene]	significant reduction	increases	significantly decreased	no significant changes	decrease	increase	feeble expression	reduced	1 ± 0.011 h	1.9 ± 0.14 mL/day/kg	0.00044 ± 5e-05 L/kg	increased	significantly decreased	failed to reverse		
c1ccc2c(c1)cc1ccc3cccc4ccc2c1c34 [BaP, Benzo(a)pyrene]									1.8 ± 0.018 h	2.4 ± 0.24 mL/day/kg	0.00058 ± 4.5e-05 L/kg	increased	significantly decreased		50%	0.17 ± 0.06 h

Reference: article PMC6309585 (Investigational new drugs, 2018)
